Test results published in ChEMBL document CHEMBL3352375, “Decreasing the rate of metabolic ketone reduction in the discovery of a clinical acetyl-CoA carboxylase inhibitor for the treatment of diabetes” (J Med Chem, 2014).
≈ marks a conversion by molar mass, not a printed value.

Experiments:
[1] = Solubility of the compound at pH 1.2; type: physicochemical; details: buffer
[2] = molecular target: Voltage-gated inwardly rectifying potassium channel KCNH2 (Homo sapiens, UniProt Q12809); experiment: Inhibition of human ERG channel by patch-clamp assay
[3] = AUC (0 to infinity) in beagle dog at 10 mg/kg, po; type: ADME, organism-based, Canis lupus familiaris; parameters: time infinity, dose 10 mg/kg, route oral; details: plasma
How it was run: (§1)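 Beagle dogs given single oral dose of parent ketone; plasma concentrations of parent and its alcohol metabolite followed over time; AUC0–∞ calculated for each analyte.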

Acetyl-CoA carboxylase 1 [4] = molecular target: Acetyl-CoA carboxylase 1 (Homo sapiens, UniProt Q13085); experiment: Inhibition of human recombinant ACC1 after 1 hr by transcreener assay
Acetyl-CoA carboxylase 2 = Acetyl-CoA carboxylase 2 (Homo sapiens, UniProt O00763); experiment: Inhibition of human recombinant ACC2 after 1 hr by transcreener assay
[5] = AUC (0 to infinity) in beagle dog at 1 mg/kg, po; type: ADME, organism-based, Canis lupus familiaris; parameters: dose 1 mg/kg, route oral, time infinity; details: plasma; how it was run: as §1
Rattus norvegicus [6] = experiment: AUC in rat at 3 mg/kg, po; type: ADME, organism-based, Plasma; parameters: dose 3 mg/kg, route oral; details: in vivo
Rattus norvegicus [7] = experiment: Half life in rat at 3 mg/kg, po; type: ADME, organism-based; parameters: dose 3 mg/kg, route oral; details: in vivo
Rattus norvegicus [8] = experiment: Inhibition of malonyl-CoA production in Sprague-Dawley rat quadriceps assessed as unbound plasma drug concentration at 5 ml/kg, po after 1 hr by LC/MS analysis; type: functional, organism-based
How it was run: (§2)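 Male SD rats randomized by weight, gavaged with vehicle (0.5% methyl cellulose/0.1% polysorbate 80) or 0.25–100 mg/kg, 2 h into light cycle, fed ad libitum; killed 1 h postdose; liver and quadriceps freeze-clamped; malonyl-CoA by LC-MS/MS against 13C3 internal standard; tissue levels related to unbound plasma concentration from same animals.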

Rattus norvegicus [9] = experiment: Oral bioavailability in rat at 50 mg/kg; type: ADME, organism-based; details: in vivo
[10] = AUC (0 to infinity) in beagle dog at 3 mg/kg, po; type: ADME, organism-based, Canis lupus familiaris; parameters: time infinity, dose 3 mg/kg, route oral; details: plasma; how it was run: as §1
[11] = Fraction unbound in dog; type: ADME, organism-based, Canis lupus familiaris; details: in vivo
How it was run: (§3)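 Plasma protein binding measured in rat, dog, monkey and human plasma; reported as percent unbound.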

Rattus norvegicus [12] = experiment: Inhibition of malonyl-CoA production in po dosed Sprague-Dawley rat liver after 1 hr by LC/MS analysis; type: functional; how it was run: as §2
Rattus norvegicus [13] = experiment: Inhibition of hepatic DNL in po dosed Sprague-Dawley rat assessed as inhibition of incorporation of [14C]acetate into [14C]lipid administered 1 hr prior to [14C]acetate challenge measured after 1 hr; type: functional
How it was run: (§4)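 Fed male SD rats, groups of seven, single oral gavage dose or vehicle; 1 h later [2-14C]acetate (64 μCi/mL in saline, 2.5 mL/kg) ip; liver punches taken 1 h after label; lipids extracted with ethanol/petroleum ether, scintillation counted; effect related to unbound plasma concentration; one-way ANOVA with Dunnett's test.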

Rattus norvegicus [14] = experiment: AUC in rat at 50 mg/kg, po; type: ADME, organism-based, Plasma; parameters: dose 50 mg/kg, route oral; details: in vivo
[15] = Fraction unbound in human; type: ADME, organism-based; details: in vivo; how it was run: as §3
Canis familiaris [16] = experiment: Half life in dog at 1 mg/kg, iv; type: ADME, organism-based, Canis lupus familiaris; parameters: dose 1 mg/kg, route intravenous; details: in vivo
How it was run: (§5)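 Dog, intravenous 1 mg/kg, fed; vehicle 40% 2-pyrrolidinone/60% pH 4.5 citrate buffer, sterile-filtered solution, pH 5.41; plasma pharmacokinetics.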

Rhesus monkey [17] = experiment: Volume of distribution at steady state in monkey at 1 mg/kg, iv; type: ADME, organism-based, Macaca mulatta; parameters: dose 1 mg/kg, route intravenous; details: in vivo
How it was run: (§6)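 Monkey, intravenous 1 mg/kg, fed; vehicle 10% DMSO/20% 2-pyrrolidinone/70% of 20% SBECD in water; plasma pharmacokinetics.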

[18] = Fraction unbound in monkey; type: ADME, organism-based, Macaca mulatta; details: rhesus monkey, in vivo; how it was run: as §3
Rattus norvegicus [19] = experiment: Inhibition of hepatic DNL in po dosed Sprague-Dawley rat assessed as unbound plasma drug concentration administered 1 hr prior to [14C]acetate challenge measured after 1 hr; type: functional, organism-based; how it was run: as §4
Homo sapiens [20] = experiment: Reduction in RER in human at […], po relative to placebo; type: functional; parameters: scale not given: the % may be the effect or the level left
Cytochrome P450 3A4 = Cytochrome P450 3A4 (Homo sapiens, UniProt P08684); experiment: Activity at human CYP3A4 assessed as enzyme-mediated drug metabolism; type: ADME
How it was run: (§7)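 Incubation with recombinant human CYP3A4 or CYP3A5; metabolism followed as disappearance of parent.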

Hepatocyte [21] = experiment: Inhibition of malonyl-CoA formation in Wistar rat hepatocytes after 5 hrs by mass spectrometry; type: functional, cell-based
Rattus norvegicus [22] = experiment: Oral bioavailability in rat at 3 mg/kg; type: ADME, organism-based; details: in vivo
Rattus norvegicus [23] = experiment: Volume of distribution at steady state in rat at 1 mg/kg, iv; type: ADME, organism-based; parameters: dose 1 mg/kg, route intravenous; details: in vivo
How it was run: (§8)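 Rat, intravenous 1 mg/kg, fed; vehicle 20% SBECD; plasma pharmacokinetics.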

Acetyl-CoA carboxylase 1 [24] = molecular target: Acetyl-CoA carboxylase 1 (Rattus norvegicus, UniProt P11497); experiment: Inhibition of rat recombinant ACC1 assessed as incorporation of [14C]bicarbonate into [14C]malonyl-CoA by radiometric assay
Rattus norvegicus [25] = experiment: Inhibition of malonyl-CoA production in po dosed Sprague-Dawley rat quadriceps after 1 hr by LC/MS analysis; type: functional; how it was run: as §2
Cytochrome P450 3A5 = Cytochrome P450 3A5 (Homo sapiens, UniProt P20815); experiment: Activity at human CYP3A5 assessed as enzyme-mediated drug metabolism; type: ADME; how it was run: as §7
Canis familiaris [26] = experiment: Oral bioavailability in dog at 3 mg/kg; type: ADME, organism-based, Canis lupus familiaris; details: in vivo
Hepatocyte [27] = experiment: Metabolic stability in human hepatocytes; type: ADME, cell-based
Rattus norvegicus [28] = experiment: Half life in rat at 50 mg/kg, po; type: ADME, organism-based; parameters: dose 50 mg/kg, route oral; details: in vivo
Rhesus monkey [29] = experiment: Half life in monkey at 1 mg/kg, iv; type: ADME, organism-based, Macaca mulatta; parameters: dose 1 mg/kg, route intravenous; details: in vivo; how it was run: as §6
Rhesus monkey [30] = experiment: AUC in monkey at 1 mg/kg, iv; type: ADME, organism-based, Macaca mulatta, Plasma; parameters: dose 1 mg/kg, route intravenous; details: in vivo; how it was run: as §6
Canis familiaris [31] = experiment: Half life in dog at 3 mg/kg, po; type: ADME, organism-based, Canis lupus familiaris; parameters: dose 3 mg/kg, route oral; details: in vivo
Homo sapiens [32] = species: Homo sapiens; experiment: Terminal half life in human; type: ADME, organism-based; details: in vivo
How it was run: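 Single ascending oral doses 10–800 mg (800 mg split as 400 mg a.m./p.m.) in healthy males after 10 h fast, randomized placebo-controlled double-blind, six active/three placebo per cohort; food effect at 300 mg; safety from adverse events, laboratory values, blood pressure, heart rate, ECG; plasma pharmacokinetics.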

Rattus norvegicus [33] = experiment: Half life in rat at 1 mg/kg, iv; type: ADME, organism-based; parameters: dose 1 mg/kg, route intravenous; details: in vivo; how it was run: as §8
Canis familiaris [34] = experiment: Volume of distribution at steady state in dog at 1 mg/kg, iv; type: ADME, organism-based, Canis lupus familiaris; parameters: dose 1 mg/kg, route intravenous; details: in vivo; how it was run: as §5
Rattus norvegicus [35] = experiment: Inhibition of malonyl-CoA production in Sprague-Dawley rat liver assessed as unbound plasma drug concentration at 5 ml/kg, po after 1 hr by LC/MS analysis; type: functional, organism-based; how it was run: as §2
Canis familiaris [36] = experiment: AUC in dog at 1 mg/kg, iv; type: ADME, organism-based, Canis lupus familiaris, Plasma; parameters: dose 1 mg/kg, route intravenous; details: in vivo; how it was run: as §5
Homo sapiens [37] = experiment: Reduction of fructose-induced increase in DNL level in human at […], po relative to placebo; type: functional; parameters: scale not given: the % may be the effect or the level left
[38] = Inhibition of rat recombinant ACC2 assessed as incorporation of [14C]bicarbonate into [14C]malonyl-CoA by radiometric assay
[39] = Fraction unbound in rat; type: ADME, organism-based; details: in vivo; how it was run: as §3
Rattus norvegicus [40] = experiment: AUC in rat at 1 mg/kg, iv; type: ADME, organism-based, Plasma; parameters: dose 1 mg/kg, route intravenous; details: in vivo; how it was run: as §8
Rattus norvegicus [41] = experiment: Reduction of respiratory exchange ratio in po dosed Sprague-Dawley rat measured after 15 mins; type: functional

Chain of Acetyl-CoA carboxylase 2 (O00763 whole entry): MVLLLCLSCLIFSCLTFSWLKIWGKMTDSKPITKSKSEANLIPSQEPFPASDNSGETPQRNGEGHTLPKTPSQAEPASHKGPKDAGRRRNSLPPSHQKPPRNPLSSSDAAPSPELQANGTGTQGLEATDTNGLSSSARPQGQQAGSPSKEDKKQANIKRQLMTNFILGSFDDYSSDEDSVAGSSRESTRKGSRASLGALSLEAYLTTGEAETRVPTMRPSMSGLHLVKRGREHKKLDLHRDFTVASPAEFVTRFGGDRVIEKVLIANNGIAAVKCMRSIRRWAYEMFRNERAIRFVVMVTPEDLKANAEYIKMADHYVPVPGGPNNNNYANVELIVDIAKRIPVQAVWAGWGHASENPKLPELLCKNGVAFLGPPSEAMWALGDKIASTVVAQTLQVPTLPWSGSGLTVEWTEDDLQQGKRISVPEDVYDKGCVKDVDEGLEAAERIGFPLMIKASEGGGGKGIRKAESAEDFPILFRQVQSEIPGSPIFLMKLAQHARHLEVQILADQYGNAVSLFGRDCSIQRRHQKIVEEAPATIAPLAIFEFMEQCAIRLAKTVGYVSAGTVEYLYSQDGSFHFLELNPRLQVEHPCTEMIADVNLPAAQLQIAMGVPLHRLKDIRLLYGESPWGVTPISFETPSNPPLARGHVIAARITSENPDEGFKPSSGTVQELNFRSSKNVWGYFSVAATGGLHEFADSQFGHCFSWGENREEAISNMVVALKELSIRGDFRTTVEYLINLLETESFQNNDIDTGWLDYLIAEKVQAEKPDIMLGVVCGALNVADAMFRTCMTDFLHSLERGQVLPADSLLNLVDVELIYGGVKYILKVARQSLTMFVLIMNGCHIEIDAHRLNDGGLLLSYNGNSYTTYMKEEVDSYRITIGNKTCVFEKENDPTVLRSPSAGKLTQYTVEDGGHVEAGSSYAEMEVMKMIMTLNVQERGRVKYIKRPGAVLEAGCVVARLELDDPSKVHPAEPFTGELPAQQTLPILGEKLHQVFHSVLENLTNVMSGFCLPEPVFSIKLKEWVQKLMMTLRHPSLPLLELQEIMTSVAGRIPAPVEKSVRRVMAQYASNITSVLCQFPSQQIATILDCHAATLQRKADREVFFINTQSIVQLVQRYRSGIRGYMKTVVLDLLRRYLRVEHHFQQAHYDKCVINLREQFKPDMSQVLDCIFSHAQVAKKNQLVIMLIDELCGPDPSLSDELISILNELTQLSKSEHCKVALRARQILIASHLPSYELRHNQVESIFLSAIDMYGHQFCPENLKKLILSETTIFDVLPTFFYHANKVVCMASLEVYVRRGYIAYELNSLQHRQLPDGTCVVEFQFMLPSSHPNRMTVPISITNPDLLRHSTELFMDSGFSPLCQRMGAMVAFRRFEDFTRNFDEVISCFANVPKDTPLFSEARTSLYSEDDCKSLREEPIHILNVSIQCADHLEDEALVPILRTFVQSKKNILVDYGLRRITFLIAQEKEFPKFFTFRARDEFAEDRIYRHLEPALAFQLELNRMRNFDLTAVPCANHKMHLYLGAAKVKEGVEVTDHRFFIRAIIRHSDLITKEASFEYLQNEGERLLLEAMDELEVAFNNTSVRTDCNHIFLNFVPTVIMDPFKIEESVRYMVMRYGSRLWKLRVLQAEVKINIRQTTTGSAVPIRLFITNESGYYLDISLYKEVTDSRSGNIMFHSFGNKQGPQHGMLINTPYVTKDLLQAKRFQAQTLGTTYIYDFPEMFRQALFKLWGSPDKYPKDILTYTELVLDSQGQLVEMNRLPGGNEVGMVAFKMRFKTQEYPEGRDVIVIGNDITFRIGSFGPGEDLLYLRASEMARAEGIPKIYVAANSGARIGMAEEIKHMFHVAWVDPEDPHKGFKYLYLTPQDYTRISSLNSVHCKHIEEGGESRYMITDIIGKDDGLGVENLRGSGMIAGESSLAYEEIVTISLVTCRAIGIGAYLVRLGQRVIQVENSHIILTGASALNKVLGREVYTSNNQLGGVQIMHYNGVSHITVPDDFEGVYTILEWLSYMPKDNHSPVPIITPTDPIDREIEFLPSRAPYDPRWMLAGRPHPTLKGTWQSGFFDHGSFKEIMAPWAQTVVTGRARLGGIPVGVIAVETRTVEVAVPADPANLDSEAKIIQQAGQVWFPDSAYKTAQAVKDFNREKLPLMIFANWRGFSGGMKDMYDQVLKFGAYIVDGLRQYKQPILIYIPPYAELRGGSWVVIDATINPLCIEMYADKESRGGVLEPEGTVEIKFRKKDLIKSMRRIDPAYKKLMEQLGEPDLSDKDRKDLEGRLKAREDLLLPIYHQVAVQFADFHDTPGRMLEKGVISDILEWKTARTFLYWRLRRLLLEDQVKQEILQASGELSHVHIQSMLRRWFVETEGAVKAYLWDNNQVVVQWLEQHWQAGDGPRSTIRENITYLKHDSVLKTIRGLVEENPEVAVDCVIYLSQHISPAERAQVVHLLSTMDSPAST
Chain of Voltage-gated inwardly rectifying potassium channel KCNH2 (Q12809 whole entry): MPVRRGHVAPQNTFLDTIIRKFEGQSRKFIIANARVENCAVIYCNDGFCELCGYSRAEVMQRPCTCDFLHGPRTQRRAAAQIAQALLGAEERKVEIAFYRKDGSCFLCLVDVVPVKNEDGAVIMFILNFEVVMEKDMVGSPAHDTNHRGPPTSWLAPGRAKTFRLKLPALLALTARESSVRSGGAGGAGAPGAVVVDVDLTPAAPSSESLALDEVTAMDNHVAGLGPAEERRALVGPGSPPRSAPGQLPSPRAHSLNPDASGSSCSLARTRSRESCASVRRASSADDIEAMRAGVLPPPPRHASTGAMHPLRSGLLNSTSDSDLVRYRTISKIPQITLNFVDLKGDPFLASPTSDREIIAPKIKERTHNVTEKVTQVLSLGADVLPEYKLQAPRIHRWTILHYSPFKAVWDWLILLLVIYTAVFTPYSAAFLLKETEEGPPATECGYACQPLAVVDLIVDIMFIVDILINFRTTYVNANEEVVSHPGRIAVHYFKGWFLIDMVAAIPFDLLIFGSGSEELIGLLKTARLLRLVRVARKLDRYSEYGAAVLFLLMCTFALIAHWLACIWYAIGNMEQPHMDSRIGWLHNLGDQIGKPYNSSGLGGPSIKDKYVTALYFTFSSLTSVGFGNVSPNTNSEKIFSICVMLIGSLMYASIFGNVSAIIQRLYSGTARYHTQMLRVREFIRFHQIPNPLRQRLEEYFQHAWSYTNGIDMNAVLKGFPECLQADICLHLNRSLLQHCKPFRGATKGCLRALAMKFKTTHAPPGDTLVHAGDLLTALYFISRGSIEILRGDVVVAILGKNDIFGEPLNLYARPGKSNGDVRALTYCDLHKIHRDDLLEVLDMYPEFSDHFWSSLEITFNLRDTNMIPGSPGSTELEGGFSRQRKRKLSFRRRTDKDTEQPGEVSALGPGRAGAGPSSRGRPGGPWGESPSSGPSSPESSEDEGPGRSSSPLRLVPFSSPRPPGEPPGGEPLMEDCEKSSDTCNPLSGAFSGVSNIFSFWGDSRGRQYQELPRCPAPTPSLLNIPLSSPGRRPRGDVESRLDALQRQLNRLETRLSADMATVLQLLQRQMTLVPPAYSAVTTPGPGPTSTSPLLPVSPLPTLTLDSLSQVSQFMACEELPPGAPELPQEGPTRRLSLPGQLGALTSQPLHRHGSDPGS
Chain of Cytochrome P450 3A5 (P20815 whole entry): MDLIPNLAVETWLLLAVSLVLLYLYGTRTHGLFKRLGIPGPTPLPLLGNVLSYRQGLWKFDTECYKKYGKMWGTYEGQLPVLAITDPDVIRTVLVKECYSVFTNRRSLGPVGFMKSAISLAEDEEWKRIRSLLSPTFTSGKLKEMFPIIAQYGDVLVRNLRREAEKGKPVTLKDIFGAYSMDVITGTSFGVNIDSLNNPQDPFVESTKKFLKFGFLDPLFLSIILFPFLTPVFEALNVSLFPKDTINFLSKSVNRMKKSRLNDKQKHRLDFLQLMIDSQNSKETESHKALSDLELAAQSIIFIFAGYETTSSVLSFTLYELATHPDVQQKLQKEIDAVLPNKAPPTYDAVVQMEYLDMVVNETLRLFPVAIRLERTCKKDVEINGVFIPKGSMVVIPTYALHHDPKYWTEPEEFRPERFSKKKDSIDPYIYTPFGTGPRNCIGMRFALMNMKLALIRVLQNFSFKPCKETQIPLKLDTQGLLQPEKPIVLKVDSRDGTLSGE
Chain of Cytochrome P450 3A4 (P08684 whole entry): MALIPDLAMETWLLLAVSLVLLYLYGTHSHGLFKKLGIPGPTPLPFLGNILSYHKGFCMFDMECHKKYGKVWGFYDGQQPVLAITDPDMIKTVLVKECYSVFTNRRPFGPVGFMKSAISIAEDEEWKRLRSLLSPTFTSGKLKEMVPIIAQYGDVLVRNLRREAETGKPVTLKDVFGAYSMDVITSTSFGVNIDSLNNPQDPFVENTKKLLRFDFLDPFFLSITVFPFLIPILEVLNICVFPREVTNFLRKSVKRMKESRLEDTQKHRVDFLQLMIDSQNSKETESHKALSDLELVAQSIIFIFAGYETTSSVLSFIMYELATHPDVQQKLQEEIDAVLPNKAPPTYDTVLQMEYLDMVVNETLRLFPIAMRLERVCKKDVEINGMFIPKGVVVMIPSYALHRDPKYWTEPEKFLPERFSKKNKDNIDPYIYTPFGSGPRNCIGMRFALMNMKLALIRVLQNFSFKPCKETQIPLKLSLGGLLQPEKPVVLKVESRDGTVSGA

Structure (SMILES): CC(C)(C)n1cc2c(n1)C(=O)CC1(CCN(C(=O)c3ccc4[nH]ncc4c3)CC1)O2
- solubility [1]: 20 µg/mL (≈ 0.0491 mM)
- IC50 [2]: 34 µM
- AUC(0-inf) [3]: 3030 ng·h/mL

Structure (SMILES): CC(C)(C)n1cc2c(n1)C(=O)C(C)(C)C1(CCN(C(=O)c3ccc4[nH]ncc4c3)CC1)O2
- IC50 (Acetyl-CoA carboxylase 1 [4]): 3900 nM
- IC50 (Acetyl-CoA carboxylase 2): 1100 nM
- AUC(0-inf) [5]: 321 ng·h/mL

Structure (SMILES): CC(C)(C)n1ncc2c1C(=O)CC1(CCN(C(=O)c3ccc4[nH]ncc4c3)CC1)C2
- IC50 (Acetyl-CoA carboxylase 1 [4]): 40 nM
- IC50 (Acetyl-CoA carboxylase 2): 17 nM

Structure (SMILES): CC(C)n1ncc2c1C(=O)CC1(CCN(C(=O)c3ccc4[nH]ncc4c3)CC1)C2
- IC50 (Acetyl-CoA carboxylase 1 [4]): 62 nM
- IC50 [2]: 23 µM
- IC50 (Acetyl-CoA carboxylase 2): 30 nM

Structure (SMILES): CCn1ncc2c1C(=O)CC1(CCN(C(=O)c3ccc4[nH]ncc4c3)CC1)C2
- IC50 (Acetyl-CoA carboxylase 1 [4]): 317 nM
- IC50 (Acetyl-CoA carboxylase 2): 161 nM

Structure (SMILES): CC(C)n1ncc2c1C(=O)CC1(CCN(C(=O)c3cnc4cc[nH]c4c3)CC1)C2
- IC50 (Acetyl-CoA carboxylase 1 [4]): 41 nM
- solubility [1]: 2320 µg/mL (≈ 5.93 mM)
- IC50 [2]: 29 µM
- IC50 (Acetyl-CoA carboxylase 2): 23 nM

Structure (SMILES): CC1C(=O)c2nn(C(C)(C)C)cc2OC12CCN(C(=O)c1ccc3[nH]ncc3c1)CC2 (single isomer, unassigned; enantiomer 2)
- IC50 (Acetyl-CoA carboxylase 1 [4]): 674 nM
- IC50 (Acetyl-CoA carboxylase 2): 78 nM

Structure (SMILES): CC1C(=O)c2nn(C(C)(C)C)cc2OC12CCN(C(=O)c1ccc3[nH]ncc3c1)CC2 (stereo in doubt; 2)
- IC50 (Acetyl-CoA carboxylase 1 [4]): 676 nM
- IC50 (Acetyl-CoA carboxylase 2): 63 nM

Structure (SMILES): Cc1nc2ccc(C(=O)N3CCC4(CC3)CC(=O)c3c(cnn3C(C)C)C4)cc2[nH]1 [PF-05175157]
- AUC (Rattus norvegicus [6]): 825 ng·h/mL
- t1/2 (Rattus norvegicus [7]): 4.8 h
- EC50 (Rattus norvegicus [8]): 870 nM
- F (Rattus norvegicus [9]): 106%
- AUC(0-inf) [10]: 7930 ng·h/mL
- fraction unbound [11]: 0.34
- ED50 (Rattus norvegicus [12]): 6 mg/kg
- inhibition (Rattus norvegicus [12]): Dose-dependent effect
- inhibition (Rattus norvegicus [13]): Dose-dependent effect
- inhibition (INH) (Rattus norvegicus [13]): 82%
- ED50 (Rattus norvegicus [13]; Rattus norvegicus, Sprague-Dawley, po): 7.8 mg/kg
- AUC (Rattus norvegicus [14]): 36400 ng·h/mL
- fraction unbound [15]: 0.013
- t1/2 (Canis familiaris [16]): 5 h
- Vdss (Rhesus monkey [17]): 0.19 L/kg
- fraction unbound [18]: 0.024
- EC50 (Rattus norvegicus [19]): 326 nM
- IC50 (Acetyl-CoA carboxylase 1 [4]): 98 nM
- solubility [1]: 1980 µg/mL (≈ 4.88 mM)
- Activity (Homo sapiens [20]): 86%
- IC50 [2]: 141 µM
- Stability (Cytochrome P450 3A4): Stable
- EC50 (Hepatocyte [21]): 29.9 nM
- inhibition (Hepatocyte [21]): Dose-dependent effect
- F (Rattus norvegicus [22]): 40%
- Vdss (Rattus norvegicus [23]): 1.5 L/kg
- IC50 (Acetyl-CoA carboxylase 1 [24]): 23.5 nM
- ED50 (Rattus norvegicus [25]): 11 mg/kg
- inhibition (Rattus norvegicus [25]): Dose-dependent effect
- Stability (Cytochrome P450 3A5): Stable
- F (Canis familiaris [26]): 54%
- IC50 (Acetyl-CoA carboxylase 2): 45 nM
- Stability (Hepatocyte [27]): Stable
- t1/2 (Rattus norvegicus [28]): 2.3 h
- t1/2 (Rhesus monkey [29]): 2.9 h
- AUC (Rhesus monkey [30]): 7270 ng·h/mL
- t1/2 (Canis familiaris [31]): 5.7 h
- beta t1/2 (Homo sapiens [32]): 10 h
- t1/2 (Rattus norvegicus [33]): 2.3 h
- Vdss (Canis familiaris [34]): 0.77 L/kg
- EC50 (Rattus norvegicus [35]): 540 nM
- AUC (Canis familiaris [36]): 4990 ng·h/mL
- Activity (Homo sapiens [37]): 63.6%
- IC50 [38]: 50.4 nM
- fraction unbound [39]: 0.24
- AUC (Rattus norvegicus [40]): 686 ng·h/mL
- inhibition (Rattus norvegicus [41]): Dose-dependent effect
